Measurements from ChEMBL document CHEMBL5058577, “EUbOPEN Chemogenomics Library 2 (Multiplex)” (2022).
Non-standard residues stand in square brackets, D forms with d. Residues, ends and D or L forms follow the SMILES beside them.

System: U2OS
Assay: Multiplex assay against U2OS
Format: toxicity, cell-based
Conditions: human
In short: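 Compound was added to live cells that had been stained at seeding with Hoechst33342, BioTracker Green Microtubule Cytoskeleton Dye, MitoTracker Red and Annexin V Alexa Fluor 680, and imaging followed on a CQ1 microscope at 37°C and 5% CO2. CellPathfinder machine-learning gating divided cells into Hoechst high-intensity objects or normal cells, normal cells into healthy, pyknosed or fragmented nuclei, and pyknosed cells into mitotic or apoptotic. Tubulin, mitochondrial-mass and membrane-permeability phenotypes are per cents of healthy-nucleus cells.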

[1] = 12 h, 1 µM, compound concentration 1 uM, replicate 1
[2] = 12 h, 1 µM, compound concentration 1 uM, replicate 2
[3] = 12 h, 10 µM, compound concentration 10 uM, replicate 1
[4] = 12 h, 10 µM, compound concentration 10 uM, replicate 2
[5] = 24 h, 1 µM, compound concentration 1 uM, replicate 1
[6] = 24 h, 1 µM, compound concentration 1 uM, replicate 2
[7] = 24 h, 10 µM, compound concentration 10 uM, replicate 1
[8] = 24 h, 10 µM, compound concentration 10 uM, replicate 2
[9] = 48 h, 1 µM, compound concentration 1 uM, replicate 1
[10] = 48 h, 1 µM, compound concentration 1 uM, replicate 2
[11] = 48 h, 10 µM, compound concentration 10 uM, replicate 1
[12] = 48 h, 10 µM, compound concentration 10 uM, replicate 2

Structure (SMILES): CC(C)C[C@@H]1NC(=O)[C@@H](C(C)C)NC(=O)[C@@H]2CCCN2C(=O)[C@@H](CC(=O)O)NC(=O)[C@@H](Cc2c[nH]c3ccccc23)NC1=O [BQ-123] (cyclo(L[dW][dD]P[dV]))
- Population Apoptotic (%) [1]: 77%
- Population Fragmented Nuclei (%) [1]: 20%
- Population Healthy Nuclei (%) [1]: 69%
- Population Hoechst High Intensity Objects (%) [1]: 0%
- Population Membrane Permeable-Phenotype (%) [1]: 1%
- Population Mitochondria Different-Phenotype (%) [1]: 1%
- Population Mitotic Cells (%) [1]: 22%
- Population Normal (%) [1]: 99%
- Population Pyknosed Nuclei (%) [1]: 9%
- Population Tubulin-Different-Phenotype (%) [1]: 0%
- Total Cell Count [1]: 228
- Population Apoptotic (%) [2]: 83%
- Population Fragmented Nuclei (%) [2]: 19%
- Population Healthy Nuclei (%) [2]: 75%
- Population Hoechst High Intensity Objects (%) [2]: 2%
- Population Membrane Permeable-Phenotype (%) [2]: 2%
- Population Mitochondria Different-Phenotype (%) [2]: 0%
- Population Mitotic Cells (%) [2]: 16%
- Population Normal (%) [2]: 97%
- Population Pyknosed Nuclei (%) [2]: 5%
- Population Tubulin-Different-Phenotype (%) [2]: 8%
- Total Cell Count [2]: 118
- Population Apoptotic (%) [3]: 78%
- Population Fragmented Nuclei (%) [3]: 29%
- Population Healthy Nuclei (%) [3]: 65%
- Population Hoechst High Intensity Objects (%) [3]: 2%
- Population Membrane Permeable-Phenotype (%) [3]: 8%
- Population Mitochondria Different-Phenotype (%) [3]: 1%
- Population Mitotic Cells (%) [3]: 21%
- Population Normal (%) [3]: 97%
- Population Pyknosed Nuclei (%) [3]: 4%
- Population Tubulin-Different-Phenotype (%) [3]: 3%
- Total Cell Count [3]: 294
- Population Apoptotic (%) [4]: 75%
- Population Fragmented Nuclei (%) [4]: 25%
- Population Healthy Nuclei (%) [4]: 70%
- Population Membrane Permeable-Phenotype (%) [4]: 7%
- Population Mitochondria Different-Phenotype (%) [4]: 4%
- Population Mitotic Cells (%) [4]: 25%
- Population Tubulin-Different-Phenotype (%) [4]: 2%
- Total Cell Count [4]: 99
- Population Apoptotic (%) [5]: 69%
- Population Fragmented Nuclei (%) [5]: 16%
- Population Healthy Nuclei (%) [5]: 75%
- Population Hoechst High Intensity Objects (%) [5]: 0%
- Population Membrane Permeable-Phenotype (%) [5]: 2%
- Population Mitochondria Different-Phenotype (%) [5]: 1%
- Population Mitotic Cells (%) [5]: 30%
- Population Normal (%) [5]: 99%
- Population Pyknosed Nuclei (%) [5]: 8%
- Population Tubulin-Different-Phenotype (%) [5]: 1%
- Total Cell Count [5]: 279
- Population Apoptotic (%) [6]: 85%
- Population Fragmented Nuclei (%) [6]: 11%
- Population Healthy Nuclei (%) [6]: 77%
- Population Membrane Permeable-Phenotype (%) [6]: 6%
- Population Mitochondria Different-Phenotype (%) [6]: 0%
- Population Mitotic Cells (%) [6]: 14%
- Population Pyknosed Nuclei (%) [6]: 10%
- Population Tubulin-Different-Phenotype (%) [6]: 3%
- Total Cell Count [6]: 137
- Population Apoptotic (%) [7]: 92%
- Population Fragmented Nuclei (%) [7]: 24%
- Population Healthy Nuclei (%) [7]: 67%
- Population Hoechst High Intensity Objects (%) [7]: 2%
- Population Membrane Permeable-Phenotype (%) [7]: 8%
- Population Mitochondria Different-Phenotype (%) [7]: 2%
- Population Mitotic Cells (%) [7]: 8%
- Population Normal (%) [7]: 97%
- Population Pyknosed Nuclei (%) [7]: 7%
- Population Tubulin-Different-Phenotype (%) [7]: 4%
- Total Cell Count [7]: 338
- Population Apoptotic (%) [8]: 100%
- Population Healthy Nuclei (%) [8]: 74%
- Population Hoechst High Intensity Objects (%) [8]: 0%
- Population Membrane Permeable-Phenotype (%) [8]: 6%
- Population Mitochondria Different-Phenotype (%) [8]: 8%
- Population Mitotic Cells (%) [8]: 0%
- Population Normal (%) [8]: 99%
- Population Pyknosed Nuclei (%) [8]: 1%
- Total Cell Count [8]: 113
- Population Apoptotic (%) [9]: 77%
- Population Fragmented Nuclei (%) [9]: 14%
- Population Healthy Nuclei (%) [9]: 79%
- Population Hoechst High Intensity Objects (%) [9]: 1%
- Population Membrane Permeable-Phenotype (%) [9]: 3%
- Population Mitochondria Different-Phenotype (%) [9]: 1%
- Population Mitotic Cells (%) [9]: 22%
- Population Normal (%) [9]: 98%
- Population Pyknosed Nuclei (%) [9]: 5%
- Population Tubulin-Different-Phenotype (%) [9]: 3%
- Total Cell Count [9]: 407
- Population Apoptotic (%) [10]: 100%
- Population Fragmented Nuclei (%) [10]: 18%
- Population Healthy Nuclei (%) [10]: 70%
- Population Mitochondria Different-Phenotype (%) [10]: 3%
- Population Mitotic Cells (%) [10]: 0%
- Population Pyknosed Nuclei (%) [10]: 10%
- Population Tubulin-Different-Phenotype (%) [10]: 2%
- Total Cell Count [10]: 226
- Population Apoptotic (%) [11]: 94%
- Population Fragmented Nuclei (%) [11]: 19%
- Population Healthy Nuclei (%) [11]: 70%
- Population Hoechst High Intensity Objects (%) [11]: 1%
- Population Membrane Permeable-Phenotype (%) [11]: 5%
- Population Mitochondria Different-Phenotype (%) [11]: 2%
- Population Mitotic Cells (%) [11]: 5%
- Population Normal (%) [11]: 98%
- Population Pyknosed Nuclei (%) [11]: 9%
- Population Tubulin-Different-Phenotype (%) [11]: 3%
- Total Cell Count [11]: 435
- Population Apoptotic (%) [12]: 81%
- Population Fragmented Nuclei (%) [12]: 20%
- Population Healthy Nuclei (%) [12]: 66%
- Population Mitochondria Different-Phenotype (%) [12]: 6%
- Population Mitotic Cells (%) [12]: 18%
- Population Pyknosed Nuclei (%) [12]: 12%
- Population Tubulin-Different-Phenotype (%) [12]: 2%
- Total Cell Count [12]: 131
